Converted amounts (≈) assume the structure as drawn.

From ChEMBL document CHEMBL4376812 (J Med Chem, 2019) come the findings set out here.

Data set [1] is described as follows: MRT in dog at 2 mg/kg, iv. It counts as ADME, organism-based, Canis lupus familiaris. The note with it: in vivo. Summed up:
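Dog and monkey iv PK: 2 mg/kg given by iv administration. Clearance (mL min⁻¹ kg⁻¹), Vss, T1/2 (h) and MRT (h) were derived.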

The next data set has as its system Mus musculus. The data set can be described thus: Antiinflammatory activity in CD40-induced colitis model of SCID mouse assessed as inhibition of IL-2 driven body weight loss at 50 mg/kg, po administered twice daily relative to control. Type of data set: functional. The note with it: in the assay text read “IL-12 driven” for “IL-2 driven”. Summed up:
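Colitis induced by anti-CD40 in SCID mice. Compound was given orally at 50 mg/kg twice daily. Read-outs were peak weight loss (IL-12 driven) and histological scores.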

Data set [2] is described as follows: Permeability coefficient, Kp across apical to basolateral side in human Caco2 cells. Type of data set: ADME, cell-based. The note with it: Caco-2, read-out: permeability. Summed up: (§1)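 Caco-2 monolayer permeability measured in both directions, apical-to-basal and basal-to-apical, reported as Pc in nm/s. An efflux ratio was calculated from the two directions.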
On the technique in general: Passage across Caco-2 layers is used to estimate intestinal permeability.

Data set [3] in a line: Metabolic stability in mouse liver microsomes assessed as half life. Type of data set: ADME, Microsome. Summed up: (§2)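 Liver microsomes from human, rat, mouse, dog, cynomolgus monkey and rabbit were incubated with compound. Stability is reported as half-life (T1/2, min). Values are means of at least three separate experiments.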
Background: Microsomes from liver hold many membrane-bound enzymes, among them those of drug oxidation.

Data set [4] can be described thus: Volume of distribution at steady state in dog at 2 mg/kg, iv. It counts as ADME, organism-based, Canis lupus familiaris. As to conditions: in vivo, read-out: Vdss. In short, it runs like this:
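Single intravenous dose in 80% PEG 400/20% water. V_ss was taken from the iv plasma PK profile.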

For data set [5], the target named is T1, Cytochrome P450 3A4 (Homo sapiens, UniProt P08684). The data set can be described thus: Inhibition of CYP3A4 (unknown origin). Type of data set: ADME. Summed up: (§3)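 Inhibition of CYP1A2, 2C9, 2C19, 2D6 and 3A4, read out as IC50. The highest concentration tested was 40 μM.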
T1 sequence (P08684 whole entry): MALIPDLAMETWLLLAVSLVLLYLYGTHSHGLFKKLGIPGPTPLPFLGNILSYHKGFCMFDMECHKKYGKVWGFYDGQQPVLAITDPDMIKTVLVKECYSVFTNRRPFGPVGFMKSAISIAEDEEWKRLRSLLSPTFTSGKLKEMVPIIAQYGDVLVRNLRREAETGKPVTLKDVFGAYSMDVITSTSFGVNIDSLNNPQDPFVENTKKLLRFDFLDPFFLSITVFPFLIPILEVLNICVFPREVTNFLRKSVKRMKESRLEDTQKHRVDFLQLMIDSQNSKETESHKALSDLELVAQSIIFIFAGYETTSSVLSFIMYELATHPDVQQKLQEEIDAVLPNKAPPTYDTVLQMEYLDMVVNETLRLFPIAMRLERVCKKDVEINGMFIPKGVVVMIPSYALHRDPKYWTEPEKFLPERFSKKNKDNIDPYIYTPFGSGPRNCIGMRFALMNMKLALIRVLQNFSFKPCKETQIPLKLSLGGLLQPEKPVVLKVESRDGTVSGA
Data set [6] is described as follows: Permeability coefficient, Kp across basolateral to apical side in human Caco2 cells. As to conditions: Caco-2, read-out: permeability. It counts as ADME, cell-based. In short, it runs like this: as §1
A short description of data set [7]: Protein binding in mouse assessed as unbound fraction. Type of data set: ADME.
The next data set deals with Cytochrome P450 2C9 (Homo sapiens, UniProt P11712). The data set can be described thus: Inhibition of CYP2C9 (unknown origin). Type of data set: ADME. In short, it runs like this: as §3
Chain of Cytochrome P450 2C9 (P11712 whole entry): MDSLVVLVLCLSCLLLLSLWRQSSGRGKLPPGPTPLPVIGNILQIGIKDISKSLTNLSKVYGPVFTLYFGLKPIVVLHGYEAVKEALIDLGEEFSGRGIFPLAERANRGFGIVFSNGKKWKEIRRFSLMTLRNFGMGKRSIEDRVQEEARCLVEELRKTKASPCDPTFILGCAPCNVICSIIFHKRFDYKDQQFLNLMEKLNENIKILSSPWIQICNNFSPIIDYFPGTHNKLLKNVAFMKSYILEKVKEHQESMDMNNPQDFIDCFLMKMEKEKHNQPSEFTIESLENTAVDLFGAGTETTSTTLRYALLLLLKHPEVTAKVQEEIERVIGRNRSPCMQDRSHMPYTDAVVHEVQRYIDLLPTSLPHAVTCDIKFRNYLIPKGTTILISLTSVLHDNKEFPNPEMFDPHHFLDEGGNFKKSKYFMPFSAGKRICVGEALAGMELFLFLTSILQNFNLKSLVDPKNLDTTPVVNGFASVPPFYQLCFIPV
Data set [8] can be described thus: Aqueous solubility of crystalline free base form of compound at pH 7.4. It counts as physicochemical. As to conditions: aqueous medium. In short, it runs like this: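 Aqueous solubility of the crystalline free base, measured at pH 7.4 and reported in μg/mL.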
Data set [9] has as its target T1, Cytochrome P450 3A4. Put plainly: Induction of CYP3A4 (unknown origin) by PXR-transactivation assay. Type of data set: ADME. Summed up:
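CYP3A4 induction measured by PXR transactivation, read out as EC50. The highest concentration tested was 40 μM.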

Data set [10] is described as follows: Metabolic stability in human liver microsomes assessed as half life. Type of data set: ADME, Microsome. In short, it runs like this: as §2
Data set [11] in a line: Half life in C57BL/6 mouse at 1 mg/kg, iv. It counts as ADME, organism-based. As to conditions: in vivo. In short, it runs like this:
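Mouse iv PK: 1 mg/kg in 80% PEG 400/20% water. Terminal half-life reported in hours.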

A word on the MRT: it is the average time that molecules of a dose stay in the body. What is called inhibition in vivo is the drop in the measured response relative to a control, in per cent. Usually half-life stands for how long it takes for the measured level to halve. One may read the IC50 as the midpoint of a concentration-inhibition curve. A low value points to higher potency. Usually fraction unbound stands for free concentration divided by total concentration. For orientation: solubility means the concentration that dissolves in the medium under given conditions. A low value points to a poorly soluble substance. Usually EC50 stands for the midpoint of the concentration-response curve. A lower EC50 goes with an effect from little substance. In turn, `[2H]C([2H])([2H])NC(=O)c1nnc(NC(=O)C2CC2)cc1Nc1cccc(-c2ncn(C)n2)c1OC` [DEUCRAVACITINIB] gave an MRT in data set [1] of 5.5 h. The inhibition in vivo at 50 mg/kg in the data set on Mus musculus turned out to be 99%. In addition, in data set [2], the Papp A→B stood at 7 ×10⁻⁶ cm/s. In addition, the half-life is > 2 h in data set [3], > 2 h in data set [10] and 4.2 h in data set [11]. Also, the Vd in [4] was determined as 2.3 L/kg. The half-inhibitory concentration (IC50) on Cytochrome P450 3A4 [5] and at Cytochrome P450 2C9 was > 40 µM each time. Further, the Papp B→A in [6] was determined as 74 ×10⁻⁶ cm/s. Also, the fraction unbound in [7] was found to be 0.15. The amount in solution in data set [8] (solubility) came to 5.2 µg/mL (≈ 12.2 µM). For the same compound, the EC50 on Cytochrome P450 3A4 [9] was > 40 µM.
